What was measured:
[1] = test system: Human immunodeficiency virus 1; test: Antiviral activity against HIV1 3B replication in human MT2 cells exposed to light assessed as inhibition of p24 production after 4 days by ELISA; settings: Human immunodeficiency virus 1, 3B, MT2, 96 h
[2] = test system: Human immunodeficiency virus 1; test: Antiviral activity against HIV1 3B replication in human MT2 cells under dark condition assessed as inhibition of p24 production after 4 days by ELISA; settings: Human immunodeficiency virus 1, 3B, MT2, 96 h
[3] = test system: Human immunodeficiency virus 1; test: Antiviral activity against HIV1 isolate 94UG103 replication in human PBMC assessed as inhibition of p24 production after 7 days by ELISA; settings: Human immunodeficiency virus 1, isolate 94UG103, 168 h
MT2 = test: Cytotoxicity against human MT2 cells after 4 days by XTT assay; format: cell-based; settings: mt2, 96 h
Method in brief: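 Graded compound concentrations mixed with equal volume of MT-2 cells (5×10^5/mL), 37 °C for 4 days. XTT (1 mg/mL) with 0.02 μM phenazine methosulphate added, absorbance at 450 nm read after 4 h; CC50 calculated with CalcuSyn.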

[4] = Selectivity index, ratio of CC50 for human MT2 cells to EC50 for HIV1 3B replication in human MT2 cells exposed to light; format: toxicity, cell-based; settings: read-out: Ratio CC50/EC50

| SMILES | EC50 [1] | EC50 [2] | EC50 [3] | CC50 (MT2) | selectivity ratio [4] |
| --- | --- | --- | --- | --- | --- |
| O=C(O)c1cncc(-c2ccc(/C=C3\SC(=S)N(CCc4ccccc4)C3=O)o2)c1 | 42 nM | 71 nM | 442 nM | 38400 nM | 915 |
| O=C(O)c1cc(-c2ccc(/C=C3\SC(=S)N(CCc4ccccc4)C3=O)o2)cnc1Cl | 232 nM | 1010 nM | 598 nM | 38400 nM | 165 |
| Cc1c(C(=O)O)cncc1-c1ccc(/C=C2\SC(=S)N(CCc3ccccc3)C2=O)o1 | 390 nM | 538 nM | 4040 nM | 78900 nM | 202 |
| O=C(O)c1cc(-c2ccc(/C=C3\SC(=S)N(CCc4ccccc4)C3=O)o2)ccc1F | 71 nM | 291 nM | 246 nM | 27000 nM | 380 |
| O=C(O)c1cc(-c2ccc(/C=C3\SC(=S)N(CCc4ccccc4)C3=O)o2)ccc1Br | 317 nM | 158 nM | 165 nM | 3290 nM | 10 |
| O=C(O)c1cc(-c2ccc(/C=C3\SC(=S)N(CCc4ccccc4)C3=O)o2)ccc1O | 1280 nM | 261 nM | 2660 nM | 14800 nM | 12 |
| O=C(O)c1cc(-c2ccc(/C=C3\SC(=S)N(CCc4ccccc4)C3=O)o2)ccc1Cl | 51 nM | 17 nM | 73 nM | 16800 nM | 330 |
| O=C(O)c1cccc(-c2ccc(/C=C3\SC(=S)N(CCc4ccccc4)C3=O)o2)c1F | 94 nM | 59 nM | 801 nM | 78300 nM | 835 |
| CCc1ccc(-c2ccc(/C=C3\SC(=S)N(CCc4ccccc4)C3=O)o2)cc1C(=O)O | 81 nM | 30 nM | 177 nM | 17400 nM | 215 |
| O=C(O)c1cccc(-c2ccc(/C=C3\SC(=S)N(CCc4ccccc4)C3=O)o2)c1 | 44 nM | 98 nM | 74 nM | 19400 nM | 440 |
| O=C(O)c1cc(-c2ccc(/C=C3\SC(=S)N(CCc4ccccc4)C3=O)o2)cnc1Br | 268 nM | 227 nM | 353 nM | 5530 nM | 40 |
| COc1ccc(-c2ccc(/C=C3\SC(=S)N(CCc4ccccc4)C3=O)o2)cc1C(=O)O | 1300 nM | 266 nM | 2230 nM | 28700 nM | 22 |
| Cc1ccc(-c2ccc(/C=C3\SC(=S)N(CCc4ccccc4)C3=O)o2)cc1C(=O)O | 99 nM | 31 nM | 70 nM | 42100 nM | 426 |
| Cc1c(C(=O)O)cccc1-c1ccc(/C=C2\SC(=S)N(CCc3ccccc3)C2=O)o1 | 43 nM | 92 nM | 648 nM | 26800 nM | 624 |
| O=C(O)c1cccc(-c2ccc(/C=C3\SC(=S)N(CCc4ccccc4)C3=O)o2)c1Cl | 64 nM | 78 nM | 33 nM | 6730 nM | 105 |
